Measured values reported in ChEMBL document CHEMBL4251706, “Elimination of HIV-1 Latently Infected Cells by Gnidimacrin and a Selective HDAC Inhibitor” (ACS Med Chem Lett, 2018).
Activity calls are given as the source filed them. The rule behind the calls is not given here.

Tests used:
[1] = system: Human immunodeficiency virus 1; assay: Reactivation of latent HIV1 infected in human U1 cells/uninfected U937 cell mixture assessed as reduction in proviral DNA level at 0.57 uM supplemented with fresh medium containing compound every 3 days for 18 days measured post last dose by PCR analysis; assay type: functional, organism-based
In short: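 U1/U937 (1:4) cultures treated for 18 days with T20 present and refed with compound every 3 days. HIV-1 pol DNA (200 bp) amplified by PCR for 30 cycles, with B2M (779 bp, 25 cycles) as internal control. Products run on 2% agarose gels and densitometry expressed as the treated/DMSO ratio.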

[2] = system: Human immunodeficiency virus 1; assay: Reactivation of latent HIV1 infected in human U1 cells/uninfected U937 cell mixture assessed as increase in p24 production at 0.57 uM supplemented with fresh medium containing compound every 3 days for 18 days and subsequent dosing at day 18 post dose measured on day 21 by ELISA
[3] = Cytotoxicity against human J-Lat (A2) cells assessed as effect on cell viability at 1 uM after 72 hrs by flow cytometric analysis; assay type: cell-based
In short: (§1)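 J-Lat (A2) cells, 1x10^6 cells/well, incubated with the test agent at 37 °C for 72 h. GFP-expressing cells and percent viable cells measured by flow cytometry. Two independent experiments.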

[4] = Selectivity index, ratio of CC50 for human U937 cells to EC50 for reactivation of latent HIV1 infected in human U1 cells
[5] = Cytotoxicity against human U937 cells assessed as reduction in cell viability after 48 hrs by CellTiter-Glo luminescent cell viability assay; assay type: cell-based, U-937
In short: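 U937 cells (HIV-1-negative parental line of U1) at 2x10^5 cells/ml exposed to a range of concentrations for 48 h at 37 °C. Viability read by CellTiter-Glo luminescence. CC50 ± SD derived from 3 independent experiments.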

[6] = system: Human immunodeficiency virus 1; assay: Reactivation of latent HIV1 infected in human J-Lat A2 cells assessed as increase in GFP positive cells at 1 uM after 72 hrs by flow cytometric analysis; assay type: functional, organism-based; in short: as §1
[7] = Cytotoxicity against human Jurkat cells assessed as reduction in cell viability after 72 hrs by CellTiter-Glo luminescent cell viability assay; assay type: cell-based
[8] = system: Human immunodeficiency virus 1; assay: Reactivation of latent HIV1 infected in human U1 cells assessed as increase in p24 production after 48 hrs by ELISA relative to vorinostat; assay type: functional
In short: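 U1 cells at 2x10^5 cells/ml incubated with a range of concentrations at 37 °C for 48 h. Supernatant p24 measured by HIV p24 ELISA. EC50 ± SD derived from 3 independent experiments.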

[9] = system: Human immunodeficiency virus 1; assay: Reactivation of latent HIV1 infected in human U1 cells assessed as increase in p24 production after 48 hrs by ELISA; assay type: functional, organism-based; details: Human immunodeficiency virus 1, U1, 48 h; read-out: EC50
[10] = molecular target: Histone deacetylase 3/Nuclear receptor corepressor 2 (HDAC3/NCoR2) (Homo sapiens) (UniProt O15379+Q9Y618); assay: Inhibition of full length human C-terminal His-tagged HDAC3/N-terminal GST-tagged NCOR2 (395 to 489 residues) expressed in baculovirus infected Sf9 insect cells using substrate measured after 60 mins by colorimetric method
[11] = U937 cells (CC50) and latent HIV-1 infected U1 cells (EC50)

EC50 [9]	inhibition [10]	SMILES	Activity [1]	Activity [2]	Activity [3]	selectivity ratio [4, 11]	CC50 at 48 h [5]	Activity [6]	CC50 at 72 h [7]	fold change (FC) [8]	selectivity ratio [4]
5700 nM	–	CC(=O)Nc1ccc(C(=O)Nc2nc(-c3cccs3)ccc2N)cc1	Active	Active	Non-Toxic	8.2	47300 nM	Active	44300 nM	1.3	–
–	–	C/C=C1\NC(=O)[C@H]2CSSCC/C=C/[C@H](CC(=O)N[C@H](C(C)C)C(=O)N2)OC(=O)[C@H](C(C)C)NC1=O [ROMIDEPSIN]	–	–	–	0.66	0.73 nM	–	–	–	–
–	–	O=C(CCCCCCC(=O)Nc1ccccc1)NO [VORINOSTAT]	–	–	–	–	780 nM	–	–	–	–
1400 nM	–	Nc1ccc(F)cc1NC(=O)c1ccc(CNC(=O)/C=C/c2cccnc2)cc1	–	–	–	3.6	5000 nM	–	–	1.5	–
600 nM	Active	Nc1ccccc1NC(=O)c1ccc(-c2cn(CCc3ccsc3)nn2)cc1	–	–	–	–	830 nM	–	–	0.12	1.4
